Compound activity deposited in PubChem BioAssay by several laboratories.
Only some compounds are listed: those with a hit (about 5.5% of all), similar ones and a draw of the others.
E coli WT exp: E. coli BW25113 growth inhibition, expanded screen; OD600 absorbance; growth inhibition, % at 100 µM; hit rate 0.15% among 98,000; AID 710;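 active = growth inhibition above about 50% at one test dose, limit read from the data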;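 also: growth measured after 20 h incubation at 37 °C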
PLAP activator: human PLAP activation | activation fold at 20 µM | purified PLAP enzyme, luminescent substrate read-out; hits give high values | AID 696 | P05187 | hit rate 1.2% among 96,000; in the data active = activation fold above about 2
PostGolgi ctrl: yeast control strain growth, post-Golgi counter-screen | efflux-deficient yeast background strain, growth absorbance A615, 16 h | inhibition, % at 10 µM | hit rate 5% among 98,000
tolC growth inh: growth inhibitors of E. coli BW25113 tolC mutant | hit rate 2.2% among 65,000 | OD615 | growth inhibition, % at 10 µM (by protocol);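 active = growth inhibition at or above a cutoff equal to the mean over every tested compound plus 3 SD, cut at about 60% in these data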;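 also: growth measured after 20 h incubation at 37 °C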
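Test system: tolC-deleted E. coli BW25113 | Medium: LB with kanamycin 50 µg/mL | Compound dosing: Single concentration, 10 µM final per compound | Schedule: 37 °C, 20 h exposure | Measured by: OD at 615 nm | Evaluation: Percent growth inhibition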
HePTP inh: blocks human HePTP tyrosine phosphatase. P35236. AID 521. inhibition, % at 20 µM. recombinant HePTP phosphatase activity, OD absorbance. hit rate 0.64% among 110,000; in the data active = inhibition above about 50%;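 also: plate controls were vehicle for no effect and reference inhibitor for full effect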
Target sequence (P35236 whole entry, looked up): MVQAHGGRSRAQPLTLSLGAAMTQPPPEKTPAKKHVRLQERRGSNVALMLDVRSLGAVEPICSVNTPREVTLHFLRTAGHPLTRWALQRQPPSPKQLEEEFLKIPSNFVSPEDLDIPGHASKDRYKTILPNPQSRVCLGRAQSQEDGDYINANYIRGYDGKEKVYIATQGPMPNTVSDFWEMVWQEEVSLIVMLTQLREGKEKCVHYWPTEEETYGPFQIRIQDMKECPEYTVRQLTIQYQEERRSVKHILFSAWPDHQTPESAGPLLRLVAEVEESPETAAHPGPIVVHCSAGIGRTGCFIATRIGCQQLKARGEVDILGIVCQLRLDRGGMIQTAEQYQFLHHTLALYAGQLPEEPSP
PostGolgi yeast: growth inhibition of a yeast mutant, post-Golgi transport screen | post-Golgi transport phenotypic cell assay | hit rate 0.9% among 98,000 | inhibition, % at 10 µM;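 also: yeast cells grown in 1536-well plates; yeast grown about 18 h at 30C before absorbance read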
* = called active by the depositor; · = no result given. Rule as the data show it, unless noted: active = inhibition above about 30%; inactive = the rest.

SMILES	E coli WT exp	PLAP activator	PostGolgi ctrl	tolC growth inh	HePTP inh	PostGolgi yeast
O=C(C(Sc1ccccc1)c1ccccc1)N1CCCC1 (stereo not given)	·	·	·	·	102*	·
OC(CN(c1ccccc1)c1ccccc1)Cn1cnc2ccccc21 (stereo not given)	-11	1.6	32*	23	5	-1
Cc1ccc(C(=O)OCn2ncc(Cl)c(Cl)c2=O)cc1	0	0.8	49*	·	·	93*
CC(C)NS(=O)(=O)c1ccc(OCC(=O)N2CCCC2)c(Cl)c1	2	0.9	11	·	·	13
COc1ccc(OC)c(-n2c(-c3cc(-c4ccc(F)cc4)n[nH]3)n[nH]c2=S)c1	7	2*	-2	·	·	-3
O=C(Nc1ccc(O)cc1C(=O)O)c1ccccc1Br	·	·	·	·	7	·
Cc1ccc(C)n1CCN1CCN(CC(=O)Nc2cc(C(F)(F)F)ccc2Cl)CC1	8	1.5	0	47	9	2
NS(=O)(=O)c1ccc(NC(=O)CSc2nnc(Cc3cccs3)n2-c2ccccc2)cc1	-1	1.2	34*	22	9	-8
Cc1ccc(C(=O)Nn2c(O)c(C3=c4cc(Br)ccc4=NC3=O)sc2=S)cc1	·	·	·	·	-5	·
CCOC(=O)c1c(NC(=O)Oc2ccccc2)sc2c1CCC2	·	·	·	·	4	·
O=C(Nc1ccc2oc(=O)ccc2c1)c1cccnc1Cl	2	1.2	2	·	·	32*
CC(C)N(Cc1nc(-c2ccccc2)no1)C(=O)CN(C)S(=O)(=O)c1ccccc1	-3	0.8	34*	-1	8	-10
CCOC(=O)c1c(NC(=O)c2cc(Br)ccc2OC)sc2c1CCCC2	·	·	·	·	-4	·
COC(=O)c1ccc(CSc2nc3ccc(C)cc3[nH]2)o1	10	2.2*	8	·	·	-10
COc1ccc(C2CC2/C(=N/OC(=O)c2cccs2)c2ccccc2)cc1 (stereo not given)	-6	1	40*	·	·	20
O=C1c2ccccc2C(=O)N1CCCc1nc(-c2ccncc2)no1	-6	0.9	36*	·	·	1
O=c1n(Cc2ccc(Cl)cc2)c2sc3c(c2c2ncnn12)CCCC3	-3	0.9	93*	75*	3	16
O=C(O)c1ccc(-n2c(/C=C\c3ccccc3)nc3ccccc3c2=O)cc1	·	·	·	·	-14	·
O=C(CC1S/C(=N\N=C2/CCCc3ccccc32)NC1=O)Nc1ccccc1C(F)(F)F (stereo not given)	·	·	·	·	-2	·
CCCN1C(=O)c2ccccc2NC1c1c(Cl)cccc1Cl (stereo not given)	·	·	·	·	-7	·
Cc1ccc(CNC(=O)/C=C/c2ccccc2)cc1	·	·	·	·	3	·
CCCCC(c1nnnn1C1CCCC1)N1CCN(C2CCCCC2)CC1 (stereo not given)	-3	1.5	6	-23	8	-2
C=C(C)Cn1c(=S)[nH]c2ccccc2c1=O	-5	1	6	·	·	3
O=C(Cn1nc(C(F)F)cc1C(F)F)NNC(=S)Nc1ccc(Cl)cc1	-1	2*	2	·	·	-3
Cc1cc(C)c2nc3s/c(=C\c4ccc(-c5cc(C)c(C)cc5[N+](=O)[O-])o4)c(=O)n3c2c1	·	·	·	·	-2	·
SMILES	E coli WT exp	PLAP activator	PostGolgi ctrl	tolC growth inh	HePTP inh	PostGolgi yeast
CCOC(=O)c1oc2ccccc2c1NC(=O)c1ccccc1OC	-11	1.1	70*	45	-1	15
Cc1ccc(Oc2c(C=O)c3ccccc3n2C)cc1	7	0.7	33*	·	·	7
Cc1nc2nc(SCC(N)=O)[nH]c2cc1Br	6	2.2*	-4	-29	8	6
COc1ccc(NC(=S)N2CCC(O)(c3cccc(C(F)(F)F)c3)CC2)cc1	·	·	·	·	3	·
CN(C)C(=O)N1CCC(C(=O)NCc2ccccc2)CC1	3	0.9	38*	-7	3	-8
Cc1cc(NS(=O)(=O)c2ccc(NC(=O)C(C)Oc3ccc(Cl)cc3)cc2)no1 (stereo not given)	8	1.3	4	·	·	0
CC(=O)c1ccc(OC(=O)c2ccccc2Br)cc1	·	·	·	·	-4	·
C=CCc1ccc(OCCCCN2CC(C)OC(C)C2)c(OC)c1 (stereo not given)	8	2*	43*	·	·	97*
COc1ccc(NC(=O)C2=C(C)NC(=O)NC2c2cc(OC)c(OC)c(OC)c2)cc1 (stereo not given)	·	·	·	·	4	·
